How the values were obtained:
[1] = Half life in female C57BL/6J mouse brain at 50 mg/kg, ip by LC-MS/MS analysis; format: ADME, organism-based
U-87MG ATCC = assay: Inhibition of kynurenine production in human U87 cells overexpressing GFP-fused IDO1 cells pretreated with IFN-gamma for 24 hrs followed by compound addition and measured after 24 hrs by Ehrlich's reagent based analysis; format: functional, cell-based; conditions: dose 50-100 nM
[2] = biological target: T1, Protein cereblon/Indoleamine 2,3-dioxygenase 1 (Homo sapiens, UniProt P14902+Q96SW2); assay: PROTAC activity at CRBN/IDO1 in human GBM43 cell assessed as induction of IDO1 degradation at 0.1 uM pretreated with IFN-gamma for 24 hrs followed by compound addition and measured after 24 hrs by Western blotting analysis (reference value: 100%); format: cell-based
In short: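 GBM43 patient-derived cells given an extended dose range of PROTAC for 24 h. Protein analysed by Western blot for IDO1, and IFNγ-induced IDO1 normalised to untreated samples. n = 3 independent experiments; data as mean ± SEM.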

SK-OV-3 = assay: Inhibition of kynurenine production in human SK-OV-3 cells pretreated with IFN-gamma for 24 hrs followed by compound addition and measured after 24 hrs by Ehrlich's reagent based analysis; format: functional, cell-based; conditions: dose 50-100 nM
[3] = biological target: T1, Protein cereblon/Indoleamine 2,3-dioxygenase 1; assay: PROTAC activity at CRBN/IDO1 in human PDX-38 cells assessed as induction of IDO1 degradation pretreated with IFN-gamma for 24 hrs followed by compound addition and measured after 24 hrs by Western blotting analysis; format: cell-based; conditions: dose 50-100 nM
In short: (§1)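 Cells had IDO1 induced with IFNγ, then were treated at the indicated concentrations for 24 h. Lines: PDX-6 and PDX-38 adult GBM PDX cells, U87 overexpressing GFP-fused IDO1, PC-3, KNS42, MDA-MB-231, SW-1990 and SKOV-3. Lysates probed for IDO1 and GAPDH by Western blot; representative of 3 separate replicates.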

[4] = biological target: T1, Protein cereblon/Indoleamine 2,3-dioxygenase 1; assay: PROTAC activity at CRBN/IDO1 in human U87 cells assessed as induction of IDO1 degradation by measuring remaining activity at 50 nM pretreated with IFN-gamma for 24 hrs followed by compound addition and measured after 24 hrs by Western blotting analysis (reference value: 100%); format: cell-based
[5] = biological target: T1, Protein cereblon/Indoleamine 2,3-dioxygenase 1; assay: PROTAC activity at CRBN/IDO1 in human SK-OV-3 cells assessed as induction of IDO1 degradation pretreated with IFN-gamma for 24 hrs followed by compound addition and measured after 24 hrs by Western blotting analysis; format: cell-based; conditions: dose 50-100 nM; in short: as §1
[6] = biological target: T1, Protein cereblon/Indoleamine 2,3-dioxygenase 1; assay: PROTAC activity at CRBN/IDO1 in human U87 cells assessed as induction of IDO1 degradation by measuring remaining activity at 0.001 uM pretreated with IFN-gamma for 24 hrs followed by compound addition and measured after 24 hrs by Western blotting analysis (reference value: 100%); format: cell-based
In short: (§2)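 U87 cells given an extended dose range of PROTAC for 24 h, then Western blot for IDO1. IFNγ-induced IDO1 levels normalised to untreated samples. n = 3 independent experiments; mean ± SEM.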

[7] = biological target: T1, Protein cereblon/Indoleamine 2,3-dioxygenase 1; assay: PROTAC activity at CRBN/IDO1 in human U87 cells assessed as induction of IDO1 degradation by measuring remaining activity at 0.003 uM incubated for 24 hrs by Western blotting analysis (reference value: 100%); format: cell-based
KNS-42 = assay: Inhibition of kynurenine production in human KNS-42 cells pretreated with IFN-gamma for 24 hrs followed by compound addition and measured after 24 hrs by Ehrlich's reagent based analysis; format: functional, cell-based; conditions: dose 50-100 nM
[8] = biological target: T1, Protein cereblon/Indoleamine 2,3-dioxygenase 1; assay: PROTAC activity at CRBN/IDO1 in human U87 cells assessed as induction of IDO1 degradation by measuring remaining activity at 0.1 uM pretreated with IFN-gamma for 24 hrs followed by compound addition and measured after 24 hrs by Western blotting analysis (reference value: 100%); format: cell-based; in short: as §2
[9] = Cmax in female C57BL/6J mouse brain at 50 mg/kg, ip by LC-MS/MS analysis; format: ADME, organism-based

T1 sequence (P14902 whole entry, looked up): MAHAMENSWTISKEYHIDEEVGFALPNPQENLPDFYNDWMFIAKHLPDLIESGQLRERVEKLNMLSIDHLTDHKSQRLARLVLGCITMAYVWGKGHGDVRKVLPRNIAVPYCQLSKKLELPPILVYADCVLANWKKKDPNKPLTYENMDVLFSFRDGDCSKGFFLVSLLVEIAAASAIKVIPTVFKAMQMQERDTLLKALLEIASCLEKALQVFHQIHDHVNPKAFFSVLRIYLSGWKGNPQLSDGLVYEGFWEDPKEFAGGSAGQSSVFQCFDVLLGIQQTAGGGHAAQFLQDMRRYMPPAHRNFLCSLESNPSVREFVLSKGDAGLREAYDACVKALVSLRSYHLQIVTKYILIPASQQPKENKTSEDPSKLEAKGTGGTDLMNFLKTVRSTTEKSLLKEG
T1 sequence (Q96SW2 whole entry, looked up): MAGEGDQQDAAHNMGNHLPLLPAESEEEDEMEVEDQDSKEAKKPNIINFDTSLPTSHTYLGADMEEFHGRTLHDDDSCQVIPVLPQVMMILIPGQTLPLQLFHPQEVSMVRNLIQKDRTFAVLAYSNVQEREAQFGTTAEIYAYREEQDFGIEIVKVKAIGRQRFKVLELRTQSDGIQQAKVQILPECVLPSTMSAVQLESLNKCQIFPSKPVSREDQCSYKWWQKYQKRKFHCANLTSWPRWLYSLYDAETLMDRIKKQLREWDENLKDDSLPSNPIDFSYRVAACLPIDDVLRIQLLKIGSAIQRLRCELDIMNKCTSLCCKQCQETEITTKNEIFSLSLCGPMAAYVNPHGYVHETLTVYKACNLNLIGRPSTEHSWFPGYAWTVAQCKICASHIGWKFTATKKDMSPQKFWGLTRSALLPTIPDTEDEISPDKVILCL

SMILES: C[C@@H](C(=O)Nc1cccc(OC2CCN(C(=O)CN3CCC(N4CCN(c5ccc6c(c5)C(=O)N(C5CCC(=O)NC5=O)C6=O)CC4)CC3)CC2)c1)[C@H]1CC[C@@H](c2ccnc3ccc(F)cc32)CC1 (some centres not stated)
- half-life [1]: 11.8 h
- inhibition (U-87MG ATCC): Dose-dependent-effect
- Activity [2]: 13%
- inhibition (SK-OV-3): Dose-dependent-effect
- Activity [3]: Dose-dependent-effect
- Activity [4]: 28%
- Activity [5]: Dose-dependent-effect
- Activity [6]: 83%
- Activity [7]: 71%
- inhibition (KNS-42): Dose-dependent-effect
- Activity [8]: 12%
- Cmax [9]: 0.1 µM

— ChEMBL document CHEMBL6153131, “Rational Design and Optimization of a Potent IDO1 Proteolysis Targeting Chimera (PROTAC)” (J Med Chem, 2025)
